# In the library only some 2.9% were active in any assay of this set; here they are far more common.
# Kir21 block: inhibitors of mouse Kir2.1 inward-rectifier potassium channel | HEK293-Kir2.1, FluxOR thallium flux fluorescence; active compounds read low | B-score at 10 µM | 310,000 tested, 0.85% active | Inward rectifier potassium channel 2 (Mus musculus), P35561 | AID 1672, 2009;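 active means fluorescence ratio B-score at or below minus 3 SD of library scores, with starting-brightness B-score within 2 SD, cut at about -4.2 in these data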;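 further: channel flux triggered by added potassium and thallium sulfate stimulus; B-score of peak minus minimum fluorescence over baseline after thallium stimulus; more negative B-score means stronger Kir2.1 block with less thallium influx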
# TRPC6 activator: mouse TRPC6 channel activators, primary screen, cell-based, HEK293, membrane potential dye. Short transient receptor potential channel 6 (Mus musculus), Q61143. HEK293-TRPC6 membrane potential dye fluorescence; active compounds read high. B-score at 10 µM. 310,000 tested, 0.13% active. AID 2550, 2010;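 active means B-score of the integrated fluorescence ratio above library mean plus 3 SD, and starting fluorescence ratio within library mean plus 5 SD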;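 further: higher score means more depolarization so channel activation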
# TRPC4 block: inhibitors of mouse TRPC4 channel, primary screen, Fluo4 calcium, HEK293 TRPC4beta/mu-opioid cells. B-score at 10 µM. DAMGO-evoked Fluo4 calcium flux; active compounds read low. 300,000 tested, 0.39% active;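 active means B-score over 3 SD under the library average, no early fluorescence shift, positive overall ratio signal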
#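 Material: HEK293 cells with stable TRPC4beta plus mu-opioid receptor expression; probe or stimulus: DAMGO in two steps, submaximal then maximal; technique: Fluo4 calcium fluorescence by kinetic imaging, 5 s 1 Hz baseline; measure: integrated fluorescence ratio relative to baseline, converted to per-well B score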
# TRPC6 inh: mouse TRPC6 channel inhibitors, primary screen, cell-based, HEK293, membrane potential dye; Short transient receptor potential channel 6 (Mus musculus), Q61143; ACh-evoked depolarization; active compounds read low; B-score at 10 µM; 310,000 tested, 1.1% active;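 active means B-score under library mean minus 3 SD, initial fluorescence not abnormally high, positive integrated signal ratio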;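 further: B-score derived from integrated fluorescence ratio over the kinetic read; more negative B-score means stronger inhibition of depolarization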
# TRPC4 potent: positive allosteric modulators of TRPC4, primary screen, cell-based, mouse TRPC4beta, HEK293 mu-opioid, Fluo-4 calcium; DAMGO EC20, Fluo-4 Ca2+ flux; active compounds read high; AID 2227, 2009; 310,000 tested, 0.42% active; B-score at 10 µM; Short transient receptor potential channel 4 (Mus musculus), Q9QUQ5;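 active means B-score of calcium response area above 5 SD of library B-scores, with initial fluorescence ratio within 5 SD of library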;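 further: B-score of integrated fluorescence ratio over time as area under calcium response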
# TRPC4 act: activators of mouse TRPC4 channel, primary screen, Fluo4 calcium, HEK293 TRPC4beta/mu-opioid cells; 310,000 tested, 0.49% active; AID 2237, 2010; B-score at 10 µM; Short transient receptor potential channel 4 (Mus musculus), Q9QUQ5; Fluo4 calcium fluorescence; active compounds read high;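 active means B-score above 5 SD of library B-scores, and initial fluorescence ratio not above library mean plus 5 SD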;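 further: positive B-score marks a calcium rise read as TRPC4 activation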
#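 Incubation: 45 min room-temperature Fluo4 loading, 110 s read / System: HEK293 cells stably co-expressing mouse TRPC4beta and mu-opioid receptor / Signal: Fluo4 fluorescence, kinetic / Control set: buffer (low) and maximal DAMGO (high) / Measure: integrated baseline-normalised fluorescence ratio, converted to per-well B score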
# hERG ctr: hERG channel inhibition, counter-screen for Kir2.1 inhibitor project, cell-based, thallium flux | shares compounds with Kir21 block | AID 2236, 2010 | 320 tested, 20% active | inhibition, % at 10 µM | hERG-expressing cells;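 further: host cells are CHO cells stably expressing hERG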
# KCNK9 inh: KCNK9 channel inhibition, selectivity assay for Kir2.1 inhibitor project, cell-based | inhibition, % at 10 µM | AID 2329, 2010 | shares compounds with Kir21 block | 320 tested, 5% active | KCNK9-expressing cells, ion flux inhibition
# Kir21 ephys inh: mouse Kir2.1 channel blockers, Kir2.1 inhibitor project, cell-based, secondary, automated electrophysiology; shares compounds with Kir21 block; Kir2.1 cells, automated patch-clamp current inhibition; inhibition, % at 25 µM; 320 tested, 71% active
# The depositor's hits bear a star; i = inactive; . = no result shown. Unless noted, how the calls were made is not given here.
SMILES,Kir21 block,TRPC6 activator,TRPC4 block,TRPC6 inh,TRPC4 potent,TRPC4 act,hERG ctr,KCNK9 inh,Kir21 ephys inh
CCOC(=O)c1nnn(-c2nonc2N)c1CSc1ccc(C)cc1,-8.5*,i,i,i,i,i,i,i,8.6%*
O=C(SCC(O)C(O)CS)c1cccs1 (stereo unspecified),0.86,i,i,i,i,i,.,.,.
CC(C)CN(C(=O)COC(=O)CNC(=O)c1sc2ccccc2c1Cl)C1CCS(=O)(=O)C1 (stereo unspecified),5.5,i,i,i,i,i,i,i,i
CCOC(=O)C1(CCc2ccccc2)CCN(Cc2cccc3nccnc23)CC1,-0.07,i,i,i,i,i,.,.,.
Cc1[nH]n(-c2ccccc2)c(=O)c1S(=O)(=O)c1ccccc1,-15*,i,i,i,i,i,i,i,66%*
Cc1onc(-c2ccccc2Cl)c1C(=O)c1ccccc1,-6.4*,i,i,i,i,i,i,i,11%*
COc1cccc(NC(=O)c2nc(SC)ncc2Cl)c1,-0.81,i,i,i,i,i,.,.,.
CN1CCc2c(n(CC(O)CNCc3ccccc3)c3ccccc23)C1=O (stereo unspecified),-6*,i,i,i,i,i,i,31%*,i
COc1ccc(OCCNc2cc(N3CCCCC3)ccc2[N+](=O)[O-])cc1,-0.44,i,i,i,i,i,.,.,.
Cn1c(=O)c2c(ncn2CCC(=O)N/N=C/c2cccnc2)n(C)c1=O,-0.12,i,i,i,i,i,.,.,.
CCc1cc(-c2n[nH]c(C)c2-c2nc(C)cs2)c(O)cc1OC,-11*,i,i,i,i,i,i,i,6.3%*
CN1CCCN(C(=O)c2cc(-c3cccc4ccccc34)nc3ccccc23)CC1,-0.03,i,i,i,i,i,.,.,.
COc1ccc(S(=O)(=O)NCCCN2CCCC2=O)c(OC)c1,0.02,i,i,i,i,i,.,.,.
COc1cccc(OC)c1OCCOc1ccccc1OC(C)C,-11*,i,i,i,i,i,i,i,42%*
Cc1cccc(N(C)S(=O)(=O)c2c(C)[nH]c(C)c2C(=O)N2CCCC2)c1,-1.2,i,i,i,i,i,.,.,.
COc1ccc(CCN(C)C(=O)c2oc3ccccc3c2C)cc1OC,-6.5*,i,i,i,i,i,i,i,61%*
c1cc(CN2CCCCC2)cc(OCCCNc2nc3ccccc3s2)c1,-7.3*,i,i,i,i,i,i,i,48%*
CCNCc1cc(Cl)c(OCc2ccccc2)c(OCC)c1,-7*,i,i,i,i,i,i,i,47%*
COc1ccc(-c2c[n+]3c(n2-c2ccccc2)CCCCC3)cc1,-0.86,i,i,i,i,i,.,.,.
O=C(NCc1ccco1)/C(=C\c1cccs1)NC(=O)c1ccco1,-0.18,i,i,i,i,i,.,.,.
